Experiments:
Format in all cases: functional
[1] = test system: Rattus norvegicus; assay: Tested for acute anti-inflammatory activity of the antirat serum-induced edema in rats at dose of 0.1 mg/kg at time interval- 2 hr
In short: (§1)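 Oral dosing of fasted Wistar rats (200–240 g, six per group) with drug in 0.5 mL 2% gelatin; 1 h later 0.1 mL rabbit antirat serum given by subplantar injection into hind paw.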

[2] = test system: Rattus norvegicus; assay: Tested for acute anti-inflammatory activity of carrageenan-induced foot edema in rats at dose of 0.1 mg/kg at time interval- 0.5 hr
In short: (§2)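 Fasted male-unspecified Wistar rats (200–240 g), groups of six, dosed orally with drug in 0.5 mL 2% gelatin; 1 h later 0.1 mL carrageenan (2% in […]) injected subplantar into hind paw. Paw volume by water plethysmometer at 0, 0.5, 1, 2, 3, 4 h; mean swelling versus vehicle-treated group expressed as percent inhibition.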

[3] = test system: Rattus norvegicus; assay: Tested for acute anti-inflammatory activity of carrageenan-induced foot edema in rats at dose of 0.1 mg/kg at time interval- 1 hr; in short: as §2
[4] = test system: Rattus norvegicus; assay: Tested for acute anti-inflammatory activity of carrageenan-induced foot edema in rats at dose of 0.1 mg/kg at time interval- 2 hr; in short: as §2
[5] = test system: Rattus norvegicus; assay: Tested for acute anti-inflammatory activity of carrageenan-induced foot edema in rats at dose of 0.1 mg/kg at time interval- 3h; in short: as §2
[6] = test system: Rattus norvegicus; assay: Tested for acute anti-inflammatory activity of carrageenan-induced foot edema in rats at dose of 0.1 mg/kg at time interval- 4 hr; in short: as §2
[7] = test system: Rattus norvegicus; assay: Tested for acute anti-inflammatory activity of carrageenan-induced foot edema in rats at dose of 10 mg/kg at time interval- 0.5 hr; in short: as §2
[8] = test system: Rattus norvegicus; assay: Tested for acute anti-inflammatory activity of carrageenan-induced foot edema in rats at dose of 10 mg/kg at time interval- 1 hr; in short: as §2
[9] = test system: Rattus norvegicus; assay: Tested for acute anti-inflammatory activity of carrageenan-induced foot edema in rats at dose of 10 mg/kg at time interval- 2 hr; in short: as §2
[10] = test system: Rattus norvegicus; assay: Tested for acute anti-inflammatory activity of carrageenan-induced foot edema in rats at dose of 10 mg/kg at time interval- 3h; in short: as §2
[11] = test system: Rattus norvegicus; assay: Tested for acute anti-inflammatory activity of carrageenan-induced foot edema in rats at dose of 10 mg/kg at time interval- 4 hr; in short: as §2
[12] = test system: Rattus norvegicus; assay: Tested for acute anti-inflammatory activity of carrageenan-induced foot edema in rats at dose of 1 mg/kg at time interval- 0.5 hr; in short: as §2
[13] = test system: Rattus norvegicus; assay: Tested for acute anti-inflammatory activity of carrageenan-induced foot edema in rats at dose of 1 mg/kg at time interval- 1 hr; in short: as §2
[14] = test system: Rattus norvegicus; assay: Tested for acute anti-inflammatory activity of carrageenan-induced foot edema in rats at dose of 1 mg/kg at time interval- 2 hr; in short: as §2
[15] = test system: Rattus norvegicus; assay: Tested for acute anti-inflammatory activity of carrageenan-induced foot edema in rats at dose of 1 mg/kg at time interval- 3h; in short: as §2
[16] = test system: Rattus norvegicus; assay: Tested for acute anti-inflammatory activity of carrageenan-induced foot edema in rats at dose of 1 mg/kg at time interval- 4 hr; in short: as §2
[17] = test system: Rattus norvegicus; assay: Tested for acute anti-inflammatory activity of the antirat serum-induced edema at dose of 1 mg/kg at time interval- 3h; in short: as §1
[18] = test system: Rattus norvegicus; assay: Tested for acute anti-inflammatory activity of the antirat serum-induced edema in rats at dose of 0.1 mg/kg at time interval- 0.5 hr; in short: as §1
[19] = test system: Rattus norvegicus; assay: Tested for acute anti-inflammatory activity of the antirat serum-induced edema in rats at dose of 0.1 mg/kg at time interval- 3h; in short: as §1
[20] = test system: Rattus norvegicus; assay: Tested for acute anti-inflammatory activity of the antirat serum-induced edema in rats at dose of 0.1 mg/kg at time interval- 4 hr; in short: as §1
[21] = test system: Rattus norvegicus; assay: Tested for acute anti-inflammatory activity of the antirat serum-induced edema in rats at dose of 10 mg/kg at time interval- 0.5 hr; in short: as §1
[22] = test system: Rattus norvegicus; assay: Tested for acute anti-inflammatory activity of the antirat serum-induced edema in rats at dose of 10 mg/kg at time interval- 1 hr; in short: as §1
[23] = test system: Rattus norvegicus; assay: Tested for acute anti-inflammatory activity of the antirat serum-induced edema in rats at dose of 10 mg/kg at time interval- 3h; in short: as §1
[24] = test system: Rattus norvegicus; assay: Tested for acute anti-inflammatory activity of the antirat serum-induced edema in rats at dose of 10 mg/kg at time interval- 4 hr; in short: as §1
[25] = test system: Rattus norvegicus; assay: Tested for acute anti-inflammatory activity of the antirat serum-induced edema in rats at dose of 1 mg/kg at time interval- 0.5 hr; in short: as §1
[26] = test system: Rattus norvegicus; assay: Tested for acute anti-inflammatory activity of the antirat serum-induced edema in rats at dose of 1 mg/kg at time interval- 1 hr; in short: as §1
[27] = test system: Rattus norvegicus; assay: Tested for acute anti-inflammatory activity of the antirat serum-induced edema in rats at dose of 1 mg/kg at time interval- 2 hr; in short: as §1
[28] = test system: Rattus norvegicus; assay: Tested for acute anti-inflammatory activity of the antirat serum-induced edema in rats at dose of 1 mg/kg at time interval- 4 hr; in short: as §1
[29] = test system: Rattus norvegicus; assay: Tested for acute anti-inflammatory activity of the antirat serum-induced edema in rats at dose of 0.1 mg/kg at time interval- 1 hr; in short: as §1
[30] = test system: Rattus norvegicus; assay: Tested for acute anti-inflammatory activity of the antirat serum-induced edema in rats at dose of 10 mg/kg at time interval- 2 hr; in short: as §1

COc1ccc2c(c1)c(CC(=O)O)c(C)n2C(=O)c1ccc(Cl)cc1 [INDOMETHACIN]
inhibition in vivo at 0.1 mg/kg [1]: 4.4% | inhibition in vivo at 0.1 mg/kg [2]: -124% | inhibition in vivo at 0.1 mg/kg [3]: 11.3% | inhibition in vivo at 0.1 mg/kg [4]: 1.7% | inhibition in vivo at 0.1 mg/kg [5]: 4% | inhibition in vivo at 0.1 mg/kg [6]: -1.7% | inhibition in vivo at 10 mg/kg [7]: -57.1% | inhibition in vivo at 10 mg/kg [8]: 26.2% | inhibition in vivo at 10 mg/kg [9]: 55.5% | inhibition in vivo at 10 mg/kg [10]: 68.7% | inhibition in vivo at 10 mg/kg [11]: 65.2% | inhibition in vivo at 1 mg/kg [12]: -22.2% | inhibition in vivo at 1 mg/kg [13]: 41.8% | inhibition in vivo at 1 mg/kg [14]: 40.2% | inhibition in vivo at 1 mg/kg [15]: 40% | inhibition in vivo at 1 mg/kg [16]: 29.5% | inhibition in vivo at 1 mg/kg [17]: 1.6% | inhibition in vivo at 0.1 mg/kg [18]: -28.3% | inhibition in vivo at 0.1 mg/kg [19]: 4.4% | inhibition in vivo at 0.1 mg/kg [20]: 16.9% | inhibition in vivo at 10 mg/kg [21]: -21.2% | inhibition in vivo at 10 mg/kg [22]: -1.5% | inhibition in vivo at 10 mg/kg [23]: 25.5% | inhibition in vivo at 10 mg/kg [24]: 24.5% | inhibition in vivo at 1 mg/kg [25]: -8.1% | inhibition in vivo at 1 mg/kg [26]: -3% | inhibition in vivo at 1 mg/kg [27]: 10% | inhibition in vivo at 1 mg/kg [28]: 7.5% | inhibition in vivo at 0.1 mg/kg [29]: -7.9% | inhibition in vivo at 10 mg/kg [30]: 22.5%

Reference: ChEMBL document CHEMBL1127451, “Benzoselenazolinone derivatives designed to be glutathione peroxidase mimetics feature inhibition of cyclooxygenase/5-lipoxygenase pathways and anti-inflammatory activity” (1994)
